Measurements taken from ChEMBL document CHEMBL1811814, “Synthesis and evaluation of indole, pyrazole, chromone and pyrimidine based conjugates for tumor growth inhibitory activities--development of highly efficacious cytotoxic agents” (Eur J Med Chem, 2010).

Columns and labels:
Assay type in all cases: functional
Parameters in all cases: scale not given: the % may be the effect or the level left
[1] = system: CCRF-CEM; test: Growth inhibition of human CCRF-CEM cells assessed tumor cell growth at 10^-5 M
In short: (§1)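 NCI 60-human-tumor-cell-line panel screen. Each compound was tested at a single concentration of 10^-5 M, and percent growth of tumor cells was recorded for each cell line. Growth inhibition was expressed from these percent-growth values.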

[2] = system: HL-60(TB); test: Growth inhibition of human HL-60(TB) cells assessed tumor cell growth at 10^-5 M
In short: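 HL-60(TB), part of the 60-line panel, tested at a single concentration of 10^-5 M. The read-out is percent tumor cell growth relative to untreated growth.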

[3] = system: K562; test: Growth inhibition of human K562 cells assessed tumor cell growth at 10^-5 M; in short: as §1
[4] = system: MOLT-4; test: Growth inhibition of human MOLT4 cells assessed tumor cell growth at 10^-5 M; in short: as §1
[5] = Growth inhibition of human […] cells assessed tumor cell growth at 10^-5 M; in short: as §1
[6] = system: SR; test: Growth inhibition of human SR cells assessed tumor cell growth at 10^-5 M
In short: (§2)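 Single-dose screen at 10^-5 M across the 60 human tumor cell line panel, run to NCI standards. The value is the percent growth of each cell line in the presence of compound. Compounds active at this dose moved on to five-concentration testing (10^-4 to 10^-8 M).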

[7] = system: A549; test: Growth inhibition of human A549 cells assessed tumor cell growth at 10^-5 M; in short: as §1
[8] = system: EKVX; test: Growth inhibition of human EKVX cells assessed tumor cell growth at 10^-5 M; in short: as §1
[9] = system: HOP-62; test: Growth inhibition of human HOP62 cells assessed tumor cell growth at 10^-5 M; in short: as §1
[10] = system: HOP-92; test: Growth inhibition of human HOP92 cells assessed tumor cell growth at 10^-5 M; in short: as §1
[11] = system: NCI-H226; test: Growth inhibition of human NCI-H226 cells assessed tumor cell growth at 10^-5 M; in short: as §1
[12] = system: NCI-H23; test: Growth inhibition of human NCI-H23 cells assessed tumor cell growth at 10^-5 M; in short: as §1
[13] = system: NCI-H322M; test: Growth inhibition of human NCI-H322M cells assessed tumor cell growth at 10^-5 M; in short: as §1
[14] = system: NCI-H460; test: Growth inhibition of human NCI-H460 cells assessed tumor cell growth at 10^-5 M; in short: as §1
[15] = system: NCI-H522; test: Growth inhibition of human NCI-H522 cells assessed tumor cell growth at 10^-5 M; in short: as §1
[16] = system: COLO 205; test: Growth inhibition of human COLO205 cells assessed tumor cell growth at 10^-5 M; in short: as §1
[17] = system: HCC 2998; test: Growth inhibition of human HCC2998 cells assessed tumor cell growth at 10^-5 M; in short: as §1
[18] = system: HCT-116; test: Growth inhibition of human HCT116 cells assessed tumor cell growth at 10^-5 M; in short: as §1
[19] = system: HCT-15; test: Growth inhibition of human HCT15 cells assessed tumor cell growth at 10^-5 M; in short: as §1
[20] = system: HT-29; test: Growth inhibition of human HT-29 cells assessed tumor cell growth at 10^-5 M; in short: as §1
[21] = system: KM12; test: Growth inhibition of human KM12 cells assessed tumor cell growth at 10^-5 M; in short: as §1
[22] = system: SW-620; test: Growth inhibition of human SW620 cells assessed tumor cell growth at 10^-5 M; in short: as §2
[23] = system: SF-268; test: Growth inhibition of human SF268 cells assessed tumor cell growth at 10^-5 M; in short: as §1
[24] = system: SF-295; test: Growth inhibition of human SF295 cells assessed tumor cell growth at 10^-5 M; in short: as §1
[25] = system: SF-539; test: Growth inhibition of human SF539 cells assessed tumor cell growth at 10^-5 M; in short: as §1
[26] = system: SNB-19; test: Growth inhibition of human SNB19 cells assessed tumor cell growth at 10^-5 M; in short: as §2
[27] = system: SNB-75; test: Growth inhibition of human SNB75 cells assessed tumor cell growth at 10^-5 M; in short: as §2
[28] = system: U-251; test: Growth inhibition of human U251 cells assessed tumor cell growth at 10^-5 M; in short: as §2
[29] = system: LOX IMVI; test: Growth inhibition of human LOXIMVI cells assessed tumor cell growth at 10^-5 M; in short: as §1
[30] = system: Malme-3M; test: Growth inhibition of human MALME-3M cells assessed tumor cell growth at 10^-5 M; in short: as §1
[31] = system: M14; test: Growth inhibition of human M14 cells assessed tumor cell growth at 10^-5 M; in short: as §1
[32] = system: MDA-MB-435; test: Growth inhibition of human MDA-MB-435 cells assessed tumor cell growth at 10^-5 M; in short: as §1
[33] = system: SK-MEL-2; test: Growth inhibition of human SK-MEL-2 cells assessed tumor cell growth at 10^-5 M; in short: as §1
[34] = system: SK-MEL-28; test: Growth inhibition of human SK-MEL-28 cells assessed tumor cell growth at 10^-5 M; in short: as §1
[35] = system: SK-MEL-5; test: Growth inhibition of human SK-MEL-5 cells assessed tumor cell growth at 10^-5 M; in short: as §1
[36] = system: UACC-257; test: Growth inhibition of human UACC257 cells assessed tumor cell growth at 10^-5 M; in short: as §2
[37] = system: UACC-62; test: Growth inhibition of human UACC62 cells assessed tumor cell growth at 10^-5 M; in short: as §2
[38] = system: IGROV-1; test: Growth inhibition of human IGROV1 cells assessed tumor cell growth at 10^-5 M; in short: as §1
[39] = system: OVCAR-3; test: Growth inhibition of human OVCAR3 cells assessed tumor cell growth at 10^-5 M; in short: as §1
[40] = system: OVCAR-4; test: Growth inhibition of human OVCAR4 cells assessed tumor cell growth at 10^-5 M; in short: as §1
[41] = system: OVCAR-5; test: Growth inhibition of human OVCAR5 cells assessed tumor cell growth at 10^-5 M; in short: as §1
[42] = system: OVCAR-8; test: Growth inhibition of human OVCAR8 cells assessed tumor cell growth at 10^-5 M; in short: as §1
[43] = system: NCI/ADR-RES; test: Growth inhibition of human NCI/ADR-RES cells assessed tumor cell growth at 10^-5 M; in short: as §1
[44] = system: SK-OV-3; test: Growth inhibition of human SKOV3 cells assessed tumor cell growth at 10^-5 M; in short: as §1
[45] = system: 786-0; test: Growth inhibition of human 786-0 cells assessed tumor cell growth at 10^-5 M; in short: as §1
[46] = system: A498; test: Growth inhibition of human A498 cells assessed tumor cell growth at 10^-5 M; in short: as §1
[47] = system: ACHN; test: Growth inhibition of human ACHN cells assessed tumor cell growth at 10^-5 M; in short: as §1
[48] = system: CAKI-1; test: Growth inhibition of human Caki1 cells assessed tumor cell growth at 10^-5 M; in short: as §1
[49] = system: RXF 393; test: Growth inhibition of human RXF393 cells assessed tumor cell growth at 10^-5 M; in short: as §1
[50] = system: SN12C; test: Growth inhibition of human SN12C cells assessed tumor cell growth at 10^-5 M; in short: as §1
[51] = system: TK-10; test: Growth inhibition of human TK10 cells assessed tumor cell growth at 10^-5 M; in short: as §2
[52] = system: UO-31; test: Growth inhibition of human UO31 cells assessed tumor cell growth at 10^-5 M; in short: as §2
[53] = system: PC-3; test: Growth inhibition of human PC3 cells assessed tumor cell growth at 10^-5 M; in short: as §1
[54] = system: DU-145; test: Growth inhibition of human DU145 cells assessed tumor cell growth at 10^-5 M; in short: as §1
[55] = system: MCF7; test: Growth inhibition of human MCF7 cells assessed tumor cell growth at 10^-5 M; in short: as §1
[56] = system: MDA-MB-231; test: Growth inhibition of human MDA-MB-231 cells assessed tumor cell growth at 10^-5 M; in short: as §1
[57] = Growth inhibition of human Hs 578T cells assessed tumor cell growth at 10^-5 M; in short: as §1
[58] = system: BT-549; test: Growth inhibition of human BT549 cells assessed tumor cell growth at 10^-5 M; in short: as §1
[59] = system: T47D; test: Growth inhibition of human T47D cells assessed tumor cell growth at 10^-5 M; in short: as §2
[60] = system: MDA-MB-468; test: Growth inhibition of human MDA-MB-468 cells assessed tumor cell growth at 10^-5 M; in short: as §1

Cc1ccc(S(=O)(=O)n2cc(/C=C3\C(=O)N(c4c(Cl)cccc4Cl)c4ccccc43)c3ccccc32)cc1
Activity [1]: 95.6% | Activity [2]: 79.6% | Activity [3]: 86.5% | Activity [4]: 89.6% | Activity [5]: 77.8% | Activity [6]: 87.4% | Activity [7]: 103.8% | Activity [8]: 89.5% | Activity [9]: 83.2% | Activity [10]: 33.5% | Activity [11]: 95.2% | Activity [12]: 76.6% | Activity [13]: 99.4% | Activity [14]: 102.8% | Activity [15]: 91.5% | Activity [16]: 100.1% | Activity [17]: 86.7% | Activity [18]: 87% | Activity [19]: 104.5% | Activity [20]: 89.3% | Activity [21]: 97.6% | Activity [22]: 89.9% | Activity [23]: 86.4% | Activity [24]: 100.8% | Activity [25]: 102.9% | Activity [26]: 105.9% | Activity [27]: 74.3% | Activity [28]: 98.2% | Activity [29]: 89.7% | Activity [30]: 75.8% | Activity [31]: 76% | Activity [32]: 99.2% | Activity [33]: 94.5% | Activity [34]: 95.8% | Activity [35]: 101% | Activity [36]: 106.8% | Activity [37]: 78.2% | Activity [38]: 83.8% | Activity [39]: 94.9% | Activity [40]: 73.8% | Activity [41]: 84.2% | Activity [42]: 96.7% | Activity [43]: 88.2% | Activity [44]: 98.7% | Activity [45]: 92.1% | Activity [46]: 44% | Activity [47]: 89.8% | Activity [48]: 79.5% | Activity [49]: 121.2% | Activity [50]: 87.4% | Activity [51]: 102.3% | Activity [52]: 63.9% | Activity [53]: 64.5% | Activity [54]: 102.5% | Activity [55]: 84.6% | Activity [56]: 89.3% | Activity [57]: 73.4% | Activity [58]: 94.2% | Activity [59]: 88.7% | Activity [60]: 84%

CC1=NN(c2cccc(Cl)c2)C(=O)/C1=C\c1ccccn1
Activity [1]: 32.58% | Activity [2]: 113.01% | Activity [3]: 102.25% | Activity [4]: 111.67% | Activity [5]: 96.65% | Activity [6]: 112.11% | Activity [7]: 116.18% | Activity [8]: 117.01% | Activity [9]: 107.34% | Activity [10]: 100.37% | Activity [11]: 112.86% | Activity [12]: 111.77% | Activity [13]: 123.35% | Activity [14]: 117.15% | Activity [15]: 104.42% | Activity [16]: 112.21% | Activity [17]: 120.72% | Activity [18]: 88.7% | Activity [19]: 114.26% | Activity [20]: 114.19% | Activity [21]: 111.47% | Activity [22]: 116.97% | Activity [23]: 100.43% | Activity [24]: 118.39% | Activity [25]: 115.91% | Activity [26]: 111.92% | Activity [27]: 103.79% | Activity [28]: 115.89% | Activity [29]: 116.29% | Activity [30]: 121.3% | Activity [31]: 80.87% | Activity [32]: 117.42% | Activity [33]: 112.74% | Activity [34]: 128.95% | Activity [35]: 103.51% | Activity [36]: 115.54% | Activity [37]: 101.53% | Activity [38]: 103.16% | Activity [39]: 117.75% | Activity [40]: 128.45% | Activity [41]: 116.2% | Activity [42]: 105.14% | Activity [43]: 116.87% | Activity [44]: 113.71% | Activity [45]: 113.47% | Activity [46]: 111.6% | Activity [47]: 103.1% | Activity [48]: 98.46% | Activity [49]: 114.31% | Activity [50]: 91.77% | Activity [51]: 118.17% | Activity [52]: 81.52% | Activity [53]: 113.15% | Activity [54]: 120.58% | Activity [55]: 102.77% | Activity [56]: 106.88% | Activity [57]: 111.76% | Activity [58]: 111.06% | Activity [59]: 100.29% | Activity [60]: 116.6%
